The results in this text go back to PubChem BioAssay.

SMILES strings stand for the structures. Calls of active or inactive are those of the source.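 Rule for the calls, unless noted: active = inhibition above 20% together with a positive visual image hit; inconclusive = visual image hit but inhibition not above 20%; inactive = no visual image hit.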

The nature of assay [1]: inhibitors of TNFa-induced NFkB p65 translocation, primary screen, imaging, HUVEC, MLSMR starter and 10KST1 sets (AID 438).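 For inhibition: signal is the nuclear over cytoplasmic p65 intensity ratio per well.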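 Note: compound added about 3h40 before a 20 min TNFalpha stimulation.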 The settings on record: HUVEC TNFa-induced p65 nuclear translocation; cell count: measured here: nuclei count (cytotoxicity indicator), at 2.08 µM; inhibition: at 2 µM, stronger effect = higher value, 0% TNFa-plus-vehicle, 100% no-TNFa wells.
A short description of assay [2]: inhibitors of mutant huntingtin aggregation, primary screen, imaging, exon1htt(103Q)mCFP cells, high-content imaging (AID 483;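 active = visual image review flags a hit and inhibition of aggregation exceeds 20%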;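 note: compound exposure lasted 3 days before fixation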;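 for nuclei count: percent of the per-plate median nuclei count of sample wells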). The settings on record: exon1htt(103Q)mCFP cell line, aggregate imaging, at 2 µM; inhibition of aggregation: stronger effect = higher value; nuclei count: measured here: cell count, toxicity.
A short description of assay [3]: inhibitors of E-selectin induction by TNFa, primary screen, imaging, HUVEC, immunofluorescence, MLSMR starter and 10KST1 sets (AID 487;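 active = visually confirmed hit in the image check and inhibition above 20%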;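 for inhibition: signal is fraction of cell area covered by stained E-selectin grains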;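 for nuclei count: 100% = median nuclei count of all wells on the same plate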). As to conditions: HUVEC TNFalpha-induced E-selectin immunofluorescence imaging, at 2 µM; inhibition: stronger effect = higher value; nuclei count: measured here: cell number, toxicity.
Assay [4] deals with Voltage-gated potassium channel subunit beta-2 (Rattus norvegicus) (UniProt P62483). The experiment in a line: KvBeta enzyme negative modulators, primary screen, biochemical, NADPH fluorescence (AID 622;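 active = fluorescence slope higher than the sample average by over 3 SD, cut at about -0.22 in these data, passing the limit was not always enough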;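 note: slope of raw intensity against log time taken from 70 to 1610 s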). The settings on record: recombinant KvBeta, 4-cyanobenzaldehyde reduction, at 10 µM, stronger effect = higher value.
Assay [5] shares this target. The experiment in a line: KvBeta positive modulators, primary screen, biochemical, NADPH fluorescence (AID 623;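 active = NADPH fluorescence slope more negative than the mean of all samples by about 3 SD, 99.7% confidence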;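 note: fluorescence intensity change per second fitted from 20 to 320 s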). The settings on record: Recombinant KvBeta, NADPH fluorescence decrease slope, 10 min; at 10 µM; stronger effect = lower value.
For assay [6], the target named is Alpha-2C adrenergic receptor (Homo sapiens) (UniProt P18825). The experiment in a line: modulators of alpha2C/GIRK thallium flux, primary screen, cell-based, HEK293 alpha2C/GIRK1/2 (AID 624;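 active = fluorescence slope after compound addition differing from the mean of all screened samples at 99.7% confidence, in either direction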;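 note: slope of fluorescence ratio to pre-addition baseline per second over 15 to 24 s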). As to conditions: thallium flux BTC fluorescence, at 10 µM, actives lie on both sides.
Assay [7] in a line: inhibitors of larval lipid processing in zebrafish, primary screen, whole organism, PED6 fluorescence, gall bladder and intestine (AID 686;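 active = a full or partial loss of lipid-probe fluorescence in the fish gall bladder, intestine or both, judged by eye; inactive = no fluorescence loss, or compound toxic to the fish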;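 note: larvae 5 to 7 days old with five fish per well; signal comes from phospholipase A2 cleavage of quenched PED6 carried via bile; overnight exposure to compound and PED6 before scoring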). As to conditions: Zebrafish larvae PED6 lipid processing, fluorescence scoring; screened at 20 µM (by protocol). In short, it runs like this:
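Also added: quenched phospholipase substrate PED6, 100 nM final, ingested by larvae; System: zebrafish larvae, 5-7 d; Quantity: 5 larvae per well; Compound: 20 µM single dose; Schedule: overnight compound and PED6 incubation; Read-out: visual per-well fluorescence inhibition score; Measured by: By-eye fluorescence microscopy; Medium: E3.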

A short description of assay [8]: inhibitors of Sendai virus-induced IRF3 signaling, primary screen, TLR/RLR signaling modifier project, cell-based, Sendai virus stimulus, luciferase, 10K MLSCN set (AID 602276;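 active = inhibition at or above 50% at 10 µM; inactive = inhibition below 50%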;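 note: firefly luciferase from ISG56 promoter only with Renilla not read in this screen; 0% = Sendai virus plus DMSO and 100% = medium plus DMSO without virus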). The settings on record: HEK293 RL24 IRF3 luciferase reporter, at 10 µM, stronger effect = higher value. On the technique in general: In a reporter assay the amount or activity of a reporter protein is the signal.

Assay [9] in a line: inhibitors of poly I:C-induced TLR3 signaling, primary screen, cell-based, poly I:C stimulus, luciferase, 10K MLSCN set (AID 602277;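 active = inhibition of the reporter signal at or above 50%; inactive = inhibition below 50%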). The settings on record: HEK293-TLR3 RL24 IRF3 luciferase reporter, at 10 µM, stronger effect = higher value.

Sequence of Voltage-gated potassium channel subunit beta-2 (Rattus norvegicus) (P62483 whole entry, looked up): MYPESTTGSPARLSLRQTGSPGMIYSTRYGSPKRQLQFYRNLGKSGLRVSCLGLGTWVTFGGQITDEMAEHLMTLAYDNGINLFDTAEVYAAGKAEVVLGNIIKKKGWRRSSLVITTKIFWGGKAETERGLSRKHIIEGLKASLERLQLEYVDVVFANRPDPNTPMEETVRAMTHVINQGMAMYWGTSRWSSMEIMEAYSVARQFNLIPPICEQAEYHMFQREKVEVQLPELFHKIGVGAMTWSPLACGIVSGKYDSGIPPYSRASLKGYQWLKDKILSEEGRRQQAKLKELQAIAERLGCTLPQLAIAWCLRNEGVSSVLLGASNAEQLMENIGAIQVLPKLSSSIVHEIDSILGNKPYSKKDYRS
Sequence of Alpha-2C adrenergic receptor (Homo sapiens) (P18825 whole entry, looked up): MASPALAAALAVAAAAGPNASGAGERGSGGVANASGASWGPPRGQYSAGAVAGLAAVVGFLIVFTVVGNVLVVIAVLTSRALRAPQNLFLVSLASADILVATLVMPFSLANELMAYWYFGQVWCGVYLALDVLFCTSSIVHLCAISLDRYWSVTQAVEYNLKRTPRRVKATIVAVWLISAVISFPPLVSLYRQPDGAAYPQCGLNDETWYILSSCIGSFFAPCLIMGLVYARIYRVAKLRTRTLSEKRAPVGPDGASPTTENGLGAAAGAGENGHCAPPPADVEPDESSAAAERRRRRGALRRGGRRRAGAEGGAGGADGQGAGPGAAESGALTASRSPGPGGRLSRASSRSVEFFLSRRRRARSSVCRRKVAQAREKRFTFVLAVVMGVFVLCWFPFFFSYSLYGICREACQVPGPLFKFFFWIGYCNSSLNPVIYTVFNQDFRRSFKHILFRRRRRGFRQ

As to `COc1ccc(NC(=O)CSc2nc(C)cc(C(F)(F)F)n2)cc1`, the cell count in assay [1] stood at 648. The inhibition in [1] is -3.3% (inactive); in assay [3], -1% (inactive); in [8], 14.9% (inactive); in assay [9] it was 18.5% (inactive). For the same molecule, the inhibition of aggregation in assay [2] is 8.8% (inactive). The results for the nuclei count in [2] and in [3] were 95.3% and 92.8%, respectively. The fluorescence slope in [4] is -0.418 (inactive). The NADPH fluorescence slope in assay [5] is -2.1e-05 (inactive). The slope in [6] was 0.00507 (inactive). In addition, the outcome in assay [7] was inactive.
Consider `COC(=O)c1ccccc1NC(=O)CN1CCC(n2nnc3cc(F)ccc32)CC1`, for which the cell count in [1] was found to be 488. Moreover, the inhibition in assay [1] is 6% (inactive); in [3] it was 35% (inactive); in assay [8] it was 15.8% (inactive); in assay [9], 25.9% (inactive). The inhibition of aggregation in assay [2] is -5.5% (inactive). The nuclei count in assay [2] was found to be 103%; in assay [3], 91.3%. Besides, the fluorescence slope in assay [4] is -0.453 (inactive). Further, in [5], the NADPH fluorescence slope was -4.1e-05 (inactive). Besides, in [6], the slope is 0.00532 (inactive). Further, in assay [7], the molecule was called inactive.
As to `C1=C(CCNc2ncnc3c2cnn3-c2ccccc2)CCCC1`, in assay [1], the cell count worked out at 355. For the same molecule, the inhibition was 2.8% (inactive) in assay [1], -22.4% (inactive) in assay [3], -36.5% (inactive) in assay [8] and -142% (inactive) in [9]. For the same molecule, the inhibition of aggregation in assay [2] is 17.1% (inactive). Moreover, the nuclei count in assay [2] is 91.5%; in [3] it was 124%. Further, the fluorescence slope in assay [4] was -0.375 (inactive). Also, in assay [5], the NADPH fluorescence slope is -6.3e-05 (inactive). Moreover, in assay [6], the slope was 0.00514 (inactive). The call in assay [7] was inactive.
On to `CSc1ccccc1NC(=O)CN(c1ccccc1)S(=O)(=O)N(C)C`, for which the cell count in assay [1] is 429. The inhibition in assay [1] was -0.8% (inactive); in assay [3], 4.1% (inactive); in [8] it was 15.6% (inactive); in assay [9], 20.5% (inactive). In addition, the inhibition of aggregation in assay [2] was 1.4% (inactive). Also, the figures for the nuclei count in [2] and in assay [3] were 96% and 140%, respectively. Also, the fluorescence slope in [4] was -0.356 (inactive). Moreover, the NADPH fluorescence slope in [5] was 3.3e-06 (inactive). The slope in assay [6] is 0.00624 (inactive). For the same molecule, in assay [7], the outcome was inactive.
Regarding `Cc1occc1-c1nnc(SCC(=O)N2CCOCC2)n1Cc1ccco1`, the cell count in [1] was 382. Also, the inhibition in [1] was 3% (inactive); in [3], -41% (inactive); in assay [8] it was 8.29% (inactive); in assay [9], 12.6% (inactive). Moreover, the inhibition of aggregation in assay [2] was -5.6% (inactive). Moreover, the nuclei count in assay [2] was 82.5%; in assay [3], 107%. For the same molecule, the fluorescence slope in [4] is -0.371 (inactive). In [5], the NADPH fluorescence slope was -5e-05 (inactive). Moreover, in assay [6], the slope is 0.00496 (inactive). The molecule was called inactive in assay [7].
Turning to `COc1ccc2cc(C#N)c(N3CCN(Cc4nnnn4CCC(C)C)CC3)nc2c1`, the cell count in [1] was determined as 363. Also, the inhibition in assay [1] is 7% (inactive); in assay [3], -5.8% (inactive); in assay [8] it was 12.8% (inactive); in assay [9], -2.3% (inactive). Moreover, the inhibition of aggregation in [2] was 20.7% (inactive). Further, the nuclei count in assay [2] is 85.8%; in assay [3], 78.1%. Also, the fluorescence slope in assay [4] was -0.379 (inactive). For the same molecule, the NADPH fluorescence slope in assay [5] is -3.8e-05 (inactive). Besides, the slope in [6] was 0.00501 (inactive). For the same molecule, in [7], the molecule was called inactive.
For `O=C(NCc1cccnc1)c1cccc(C(F)(F)F)c1`, in assay [1], the cell count came out at 355. Further, the inhibition in [1] is 5.2% (inactive); in [3] it was 4.9% (inactive); in assay [8], 11.3% (inactive); in assay [9], 20.1% (inactive). In assay [2], the inhibition of aggregation is 1.3% (inactive). For the same molecule, the nuclei count in assay [2] was found to be 111%; in assay [3], 103%. Further, the fluorescence slope in assay [4] is -0.452 (inactive). In addition, in [5], the NADPH fluorescence slope is -2.9e-05 (inactive). Further, the slope in assay [6] is 0.00523 (inactive). Moreover, the result in [7] was inactive.
With `c1ccc2c(-c3nc(-c4ccncc4)no3)cccc2c1`, in assay [1], the cell count was determined as 313. Also, the inhibition in [1] was -1.1% (inactive); in assay [3], -210% (inactive); in [8] it was -14.2% (inactive); in assay [9], -43.8% (inactive). Moreover, the inhibition of aggregation in assay [2] was -4.5% (inactive). The values for the nuclei count in [2] and in [3] were 88.4% and 118%, respectively. For the same molecule, in assay [4], the fluorescence slope was -0.442 (inactive). The NADPH fluorescence slope in assay [5] is -3.1e-05 (inactive). For the same molecule, the slope in assay [6] is 0.00497 (inactive). Moreover, the molecule was called inactive in assay [7].
For `CCOC(=O)c1cnc(-n2nc(C)cc2C)nc1N1CC(C)OC(C)C1` (stereo unspecified), the cell count in assay [1] was 654. Moreover, the inhibition in [1] was -15.5% (inactive); in assay [3], -1.6% (inactive); in assay [8], -6.36% (inactive); in assay [9] it was 6.34% (inactive). In addition, the inhibition of aggregation in [2] was 29.7% (inactive). Also, the nuclei count in assay [2] worked out at 69.8%; in assay [3], 96.9%. Also, the fluorescence slope in assay [4] is -0.411 (inactive). The NADPH fluorescence slope in assay [5] was -3.9e-05 (inactive). Moreover, the slope in [6] is 0.00483 (inactive). The outcome in assay [7] was inactive.
As to `CCN1C(=O)/C(=C/N(C)c2ccccc2)OC1=S`, the cell count in [1] was 592. For the same molecule, the inhibition in [1] is -12.2% (inactive); in [3], 34.8% (inactive); in [8], -11.5% (inactive); in assay [9], -64.8% (inactive). The inhibition of aggregation in [2] was 12.1% (inactive). The nuclei count in [2] came out at 84.4%; in [3], 93.7%. The fluorescence slope in assay [4] is -0.469 (inactive). The NADPH fluorescence slope in assay [5] is -5.3e-05 (inactive). Besides, in [6], the slope is 0.00485 (inactive). The molecule was classed as inactive in assay [7].
Consider `CCOCC(O)CS(=O)Cc1ccccc1` (stereo unspecified), for which, in [1], the cell count is 343. For the same molecule, the inhibition is -7.4% (inactive) in [1], -38.6% (inactive) in [3], 8.68% (inactive) in assay [8] and 14.1% (inactive) in assay [9]. In assay [2], the inhibition of aggregation is 4.7% (inactive). The nuclei count came out at 99.4% in [2] and 126% in [3]. In addition, the fluorescence slope in [4] is -0.358 (inactive). The NADPH fluorescence slope in assay [5] was -6.9e-05 (inactive). Moreover, in [6], the slope is 0.00589 (inactive). For the same molecule, the molecule was called inactive in assay [7].
For `COc1cccc(C2C(C(=O)c3cccs3)=C(O)C(=O)N2CCCn2ccnc2)c1OC` (stereo unspecified), in assay [1], the cell count stood at 406. For the same molecule, the inhibition was -2% (inactive) in assay [1], -168% (inactive) in [3], 8.13% (inactive) in assay [8] and 7.94% (inactive) in assay [9]. For the same molecule, in assay [2], the inhibition of aggregation is 12.6% (inactive). The nuclei count in assay [2] amounted to 96.7%; in assay [3], 106%. For the same molecule, the fluorescence slope in assay [4] was -0.341 (inactive). Also, the NADPH fluorescence slope in [5] is -6.6e-05 (inactive). In addition, the slope in assay [6] was 0.0053 (inactive). Moreover, the molecule was classed as inactive in [7].
As for `CC1=C(C(=O)N2CCOCC2)C(c2ccccc2F)C2=C(CCCC2=O)N1` (stereo unspecified), the cell count in assay [1] was found to be 401. For the same molecule, the inhibition was -0.8% (inactive) in assay [1], -24.5% (inactive) in assay [3], 3.26% (inactive) in assay [8] and 6.93% (inactive) in assay [9]. Besides, the inhibition of aggregation in assay [2] was -15% (inactive). For the same molecule, the nuclei count in [2] amounted to 111%; in assay [3] it was 121%. In addition, the fluorescence slope in assay [4] was -0.314 (inactive). Besides, the NADPH fluorescence slope in [5] is 4.2e-06 (inactive). The slope in assay [6] is 0.00583 (inactive). For the same molecule, the result in assay [7] was inactive.

The term inhibition denotes the drop in the measured response relative to a control, in per cent.
